High-throughput results (PubChem)
E-sel inducer = E-selectin induction on HUVECs. P16581. HUVEC E-selectin immunofluorescence imaging; normalized: neutral wells 0, TNF-alpha wells 100. activation, % at 7.58 µM. hit rate 0.37% among 260,000. AID 686992;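 active means mean E-selectin-positive cell signal at least 10% of the positive control, reached in at least 60% of replicates, without over 20% cell loss; inconclusive means no rule given, readout overlaps actives, possibly toxicity-flagged; inactive means the rest, including those meeting only one limit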
Target sequence (P16581 whole entry, looked up): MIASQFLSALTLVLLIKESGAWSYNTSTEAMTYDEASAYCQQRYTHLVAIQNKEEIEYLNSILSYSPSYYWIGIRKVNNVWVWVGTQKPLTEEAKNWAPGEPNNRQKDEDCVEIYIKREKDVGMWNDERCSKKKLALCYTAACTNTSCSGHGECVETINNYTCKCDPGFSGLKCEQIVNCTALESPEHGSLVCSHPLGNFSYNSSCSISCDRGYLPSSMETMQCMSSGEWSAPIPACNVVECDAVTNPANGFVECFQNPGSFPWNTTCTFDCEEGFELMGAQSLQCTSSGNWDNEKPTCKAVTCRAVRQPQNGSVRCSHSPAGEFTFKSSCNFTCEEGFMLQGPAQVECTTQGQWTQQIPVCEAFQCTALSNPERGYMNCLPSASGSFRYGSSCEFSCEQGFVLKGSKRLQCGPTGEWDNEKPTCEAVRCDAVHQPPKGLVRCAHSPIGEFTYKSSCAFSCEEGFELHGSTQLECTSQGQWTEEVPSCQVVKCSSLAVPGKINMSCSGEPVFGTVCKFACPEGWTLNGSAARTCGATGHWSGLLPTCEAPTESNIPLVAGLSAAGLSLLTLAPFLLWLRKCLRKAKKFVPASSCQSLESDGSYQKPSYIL
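Assay system: HUVEC primary endothelial cells. Input: 3,000 HUVEC seeded per well. Doses: one compound dose added by pin transfer. Read-out basis: % PE-positive cells. Benchmarks: TNF-alpha high, DMSO low. Detection: immunofluorescence imaging. Buffer or medium: EGM-2, gelatin.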
XiGFP reactiv = X-chromosome reactivation activator | XiGFP mouse fibroblasts, % GFP-positive cells imaging, 3 d; cells co-treated with 5-aza-dC sensitizer; scaled so ellipticine positive control = 100% | activation, % at 7.58 µM | hit rate 0.055% among 360,000 | AID 743238;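 active means mean normalized replicate activation at least 10% and every replicate at or above 10%; inconclusive means only one of the two criteria met; inactive means mean below 10% and not all replicates reach 10%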
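System: XiGFP fibroblasts, SV40-immortalized. Medium: DMEM plus 5-aza-dC sensitizer. Doses: single point. Timing: 3 d treatment, 15 min room-temperature fixation. Control set: ellipticine 6 µM.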
PglD inh = blocks C. jejuni PglD acetyltransferase activity. purified PglD enzyme, DTNB colorimetric CoA detection. inhibition, % at 12.5 µM. hit rate 0.098% among 360,000. AID 602405; in the data active means inhibition above about 16%, passing the limit was not always enough; inconclusive means no clear call, values can overlap the other calls
C2C12 statin = suppressors of simvastatin-induced myotoxicity in C2C12 myotubes; ATP luminescence, 48 h; scaled: DMSO 0, geranylgeraniol control 100; rescue of ATP level, % at 7.49 µM; hit rate 0.78% among 330,000;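 active means mean ATP rescue above about 67%, or every replicate alone reaching that limit, limit read from the data, passing the limit was not always enough; inconclusive means no clear call, values can overlap the other calls; inactive means mean under the limit and some replicate under it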;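 further: myotubes were challenged with 10 µM simvastatin during compound exposure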
FGF22 binding-1 = shifts melting point of recombinant human FGF22 | Q9HCT0 | recombinant FGF22 thermal shift, SYPRO orange fluorescence; percent of sucrose octasulfate shift, DMSO zero | activity (Tm shift, normalised), % at 9.99 µM | hit rate 1.5% among 340,000;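 active means mean Tm shift, scaled 0 neutral to 100 positive control, at about 1.3% or above, every replicate too, limit read from the data; inconclusive means no clear call, values can overlap the other calls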
DENV2 CPE rescue = DENV2-induced cell death inhibition; CPE inhibition, % at 9.99 µM; DENV2-infected cells, cytopathic effect rescue, plate reader; hit rate 1.7% among 350,000; in the data active means CPE inhibition above about 20%, passing the limit was not always enough; inconclusive means no clear call, values can overlap the other calls; tested in BHK-21 cells
FGF22 binding-2 = FGF22 (human) binding in thermal shift; hit rate 2% among 1,000; recombinant FGF22 thermal shift, SYPRO orange fluorescence; shares compounds with FGF22 binding-1; thermal shift activity, °C (ΔTm) at 38 µM;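 active means fitted rise in melting shift crosses a set limit at or below the top valid dose tested; inconclusive means flat fit at mid-level activity, or a poor quality fit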
TSA no protein = compound-only SYPRO artifact for FGF22 binders; shares compounds with FGF22 binding-1; compound-only SYPRO orange thermal shift counter-screen, no protein; AC50, µM (titrated, usually from 38 µM); hit rate 2% among 1,000; AID 743019;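 active means rising signal whose fitted curve reaches the 0.54 level within the top valid dose, showing a melting point, actives reach about 13 µM in these data; inactive means the rest, including activity in the opposite direction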; further: value is where the raw curve crosses a fixed level and not half-maximal
A number is an active result; - = inactive; ? = inconclusive; . = no result shown; ! = not confirmed by another sample. In the library only some 3.3% were active in any assay of this set; here they are far more common.

SMILES	E-sel inducer	XiGFP reactiv	PglD inh	C2C12 statin	FGF22 binding-1	DENV2 CPE rescue	FGF22 binding-2	TSA no protein
COc1cccc(C(=O)N2C[C@H]3[C@@H](c4ccccc42)[C@@H](CO)N3Cc2ccccc2Cl)c1	-	-	-	-	.	.	.	.
COc1cccc(S(=O)(=O)Nc2ccc3c(c2)[C@@H]2C[C@H](CC(=O)NC4CCCCC4)O[C@@H](CO)[C@@H]2O3)c1	-	-	-	-	1.6	-	-	-
Cc1ccc(S(=O)(=O)NCC[C@H]2CC[C@@H](NC(=O)c3cnccn3)[C@H](CO)O2)cc1	-	-	-	-	-	-	.	.
C[C@H]1CN([C@@H](C)CO)S(=O)(=O)c2ccc(/C=C/c3ccccc3)cc2O[C@@H]1CN(C)Cc1ccc(C(=O)O)cc1	-	-	-	-	1.6	-	-	-
COCC(=O)Nc1ccc2c(c1)C(=O)N(C)C[C@H](OC)[C@@H](C)CN(C(=O)c1cccnc1)[C@H](C)CO2	-	-	-	-	-	-	.	.
Cc1ccc(S(=O)(=O)N(C)C[C@H]2Oc3ccc(NS(=O)(=O)c4ccccc4)cc3C(=O)N([C@H](C)CO)C[C@@H]2C)cc1	-	-	-	.	-	-	.	.
Cc1ccc(S(=O)(=O)N(C)c2ccc(OC(=O)COc3ccccc3)cc2)cc1	-	-	-	-	15	-	-	-
O=C(Cn1cc(COc2ccc(Br)cc2)nn1)c1ccc(O)cc1	-	-	-	-	1.5	-	-	-
O=C(CSc1nc2ccccc2c(=O)n1-c1ccccc1F)NC1CCS(=O)(=O)C1 (configuration not stated)	.	-	-	-	-	-	.	.
CCCN(C)C[C@H]1Oc2cc(C#Cc3cccnc3)ccc2S(=O)(=O)N([C@H](C)CO)C[C@@H]1C	-	-	-	-	1.3	-	-	-
CCCC(=O)c1ccc(OCc2cn(CC(=O)c3ccc(O)cc3)nn2)cc1	-	-	-	-	1.5	-	-	-
CC(C)NC(=O)Nc1ccc2c(c1)C(=O)N([C@H](C)CO)C[C@@H](C)[C@@H](CN(C)C(=O)Nc1ccccc1)OCCCC[C@@H](C)O2	-	-	-	.	2.6	-	-	-
CCOC(=O)Cc1csc(NC(=O)COc2ccccc2)n1	.	.	.	-	.	.	.	.
CCOC(=O)c1c(NC(=O)CC)sc2c1CCN(Cc1ccccc1)C2	-	-	-	-	-	-	.	.
O=C(CC1CC1)N[C@@H]1C[C@@H]2O[C@@H](CO)CC[C@@H]2O[C@@H]1CCc1ccc(C#Cc2ccccc2)cc1	.	.	.	.	.	-	.	.
CC(=O)Nc1ccc2sc(C)nc2c1	-	-	-	-	38	-	-	-
O=C(C[C@@H]1CC[C@H](NC(=O)c2ccc3c(c2)OCO3)[C@H](CO)O1)NCc1ccc(Oc2ccccc2)cc1	-	-	-	-	16.1	-	-	-
O=C(Nc1ccc2c(c1)OCO2)c1cnn2cccnc12	.	.	-	-	1.9	-	-	-
COc1cccc(NC(=O)N(C)C[C@@H]2Oc3cc(-c4ccccc4F)ccc3S(=O)(=O)N([C@@H](C)CO)C[C@@H]2C)c1	.	-	-	-	2.1	.	-	-
O=C1COc2ccc(S(=O)(=O)N3CCCC3)cc2N1	.	-	-	-	1.5	-	-	-
CN(CC(=O)Nc1ccccc1Cl)C(=O)COC(=O)c1nc(Cl)ccc1Cl	-	-	.	.	1.6	-	-	-
CC(=O)N1CC[C@@H]2[C@H]1c1cc(-c3cccc(F)c3)ccc1N(C)[C@@H]2CO	-	-	-	-	-	-	.	.
O=C(C[C@H]1C[C@@H]2c3cc(NC(=O)Nc4ccc(F)cc4)ccc3O[C@@H]2[C@@H](CO)O1)NC1CCCC1	.	-	.	.	.	.	.	.
COC(=O)C1=C(C)N(Cc2ccccc2)C(=NCC(C)C)N[C@H]1c1cccc(C(F)(F)F)c1	.	.	-	-	.	.	.	.
CO[C@@H]1CN(C)C(=O)c2ccc(NS(=O)(=O)c3cn(C)cn3)cc2OC[C@H](C)N(CC2CC2)C[C@H]1C	-	-	-	-	-	-	.	.
SMILES	E-sel inducer	XiGFP reactiv	PglD inh	C2C12 statin	FGF22 binding-1	DENV2 CPE rescue	FGF22 binding-2	TSA no protein
O=C(NCC[C@@H]1CC[C@@H](NC(=O)Nc2cc(F)ccc2F)[C@@H](CO)O1)Nc1ccc(F)cc1	-	-	-	-	1.3	-	-	-
O=C1C(=O)C(c2ccccc2)C(=O)C1c1ccccc1 (configuration not stated)	-	-	-	-	5.8	-	-	-
Cc1cccc(C)c1NC1=NC(C)(C)N=C(N)N1	.	.	-	-	.	.	.	.
N#C[C@H]1[C@@H](c2ccccc2C2=CCCC2)[C@H](CO)N1S(=O)(=O)c1cccc(F)c1	-	-	.	.	-	-	.	.
O=C(O)c1ccccc1Nc1ccc([N+](=O)[O-])cc1	.	-	.	.	1.7	-	-	-
COCC(=O)N1[C@H](C#N)[C@H](c2ccccc2-c2cccc(F)c2)[C@H]1CO	-	-	.	.	-	-	.	.
C/C=C/c1ccc2c(c1)O[C@@H](CN(C)C(=O)Nc1ccc(F)cc1)[C@@H](C)CN([C@H](C)CO)S2(=O)=O	-	-	-	-	.	-	-	-
Cc1ccnc(NC(=O)c2ccc(Cl)c(NC(=O)CCc3ccccc3)c2)c1	-	-	.	.	.	-	.	.
CCC(=O)N(C)C[C@@H]1Oc2ncc(-c3ccccc3F)cc2C(=O)N([C@H](C)CO)C[C@@H]1C	-	-	-	-	-	-	.	.
COc1cccc(NC(=O)N(C)C[C@H]2Oc3cc(-c4ccccc4F)ccc3S(=O)(=O)N([C@H](C)CO)C[C@H]2C)c1	.	-	-	-	2.3	.	-	11.5µM
O=C(C[C@@H]1CC[C@@H](NC(=O)Nc2cc(F)ccc2F)[C@H](CO)O1)NCCCN1CCOCC1	-	-	-	-	38.6	-	-	-
COc1ccc2cc(C(=O)NCCO)sc(=O)c2c1OC	.	.	-	-	.	.	.	.
O=C(C[C@H]1C=C[C@@H](NC(=O)C2CC2)[C@@H](CO)O1)NCc1ccccc1Cl	-	-	-	-	-	-	.	.
CN1c2ccc(-c3ccccc3)cc2[C@H]2[C@H](CCN2C(=O)c2ccccc2)[C@@H]1CO	-	-	-	-	-	?	.	.
O=C(C[C@@H]1CC[C@H]2[C@@H](COC[C@H](O)CN2C(=O)Nc2ccc(Cl)cc2)O1)NCCc1ccncc1	-	-	-	-	-	?	.	.
O=C1c2ccccc2COc2ccc(O)cc21	.	.	-	.	.	.	.	.
